SMILES strings stand for the structures. Some results are limits rather than exact numbers.

The nature of assay [1]: Inhibitory concentration against Human Jurkat leukemia (JLC) cell proliferation. Format: functional. In short, it runs like this: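 Human Jurkat leukemia (JL_C) cells at 3.75 × 10³ per well, cultured 4 days with drug. Sulforhodamine read-out. IC50 is the concentration reducing cell number to 50% of untreated controls. Duplicate independent assays, coefficient of variation 6.3%.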

Assay [2] is described as follows: Inhibitory concentration against Murine Lewis lung carcinoma (LLC) cell proliferation. Format: functional, cell-based. Particulars: Mus musculus. The gist of the method:
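Lewis lung carcinoma (LLTC) cells plated at 10³ per well and exposed to drug for 4 days. Growth was measured by sulforhodamine assay. IC50 is the concentration giving 50% of control cell number. Independent assays were run in duplicate, with a coefficient of variation of 12%.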

Assay [3] is described as follows: Ratio of inhibitory concentration of Human Jurkat leukemia A (JLA) and Human Jurkat leukemia C (JLC). Format: functional. In short, it runs like this:
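Human Jurkat leukemia cells (JLC) and their amsacrine-resistant derivative (JLA) were seeded at 3.75 × 10³ cells/well and grown 4 days with drug. Growth was read by sulforhodamine assay. IC50 is the drug level cutting cell number to 50% of control cultures; the ratio is IC50(JLA)/IC50(JLC). Independent assays were run in duplicate; CVs were 9.3% (JLA) and 6.3% (JLC).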

A short description of assay [4]: Ratio of inhibitory concentration of Human Jurkat leukemia D (JLD) and Human Jurkat leukemia C (JLC). Format: functional. The gist of the method: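 Parental Jurkat (JL_C) and its amsacrine-resistant (JL_A) and doxorubicin-resistant (JL_D) derivatives, each seeded at 3.75 × 10³ per well for 4 days of drug exposure. Sulforhodamine assay gave IC50 (50% of control cell number). The ratio is resistant-line IC50 over JL_C IC50. Duplicate assays; coefficients of variation 9.3% (JL_A) and 5.7% (JL_D).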

Assay [5] can be described thus: Inhibitory concentration to reduce cell number to 50% of Murine P388 leukemia cell culture. Format: functional, Mus musculus. In short, it runs like this:
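Murine P388 leukemia cells seeded at 4.5 × 10³ per well and grown 3 days with drug. Growth was read by [³H]TdR uptake. IC50 is the drug concentration that reduces cell number to 50% of control cultures. Independent assays were run in duplicate, with a coefficient of variation of 12%.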

For `CC[C@@]1(O)C(=O)OCc2c1cc1n(c2=O)Cc2cc3ccccc3nc2-1` [CAMPTOTHECIN], the IC50 in assay [1] came to 0.0056 µM; in assay [2], 0.033 µM. For the same compound, the values for the IC50 ratio in assay [3] and in assay [4] were 2 and 1.4, respectively.

`CN(C)CCNC(=O)c1cccc2cc3sc4ccccc4c3nc12`: the IC50 in assay [1] amounted to 0.17 µM; in assay [2], 0.066 µM; in assay [5], 0.046 µM. Besides, the IC50 ratio in assay [3] worked out at 1.5; in assay [4] it was 1.6.

For `CN(C)CCNC(=O)c1cccc2nc3c(nc12)-c1ccccc1C3=O`, the IC50 stood at 1.1 µM in assay [1], 0.88 µM in assay [2] and 0.7 µM in assay [5]. In addition, the IC50 ratio in assay [3] came out at 1; in assay [4] it was 1.1.

Regarding `CN(C)CCNC(=O)c1cccc2cc3c(nc12)C(=O)c1ccccc1-3`, the IC50 in assay [1] stood at 0.37 µM; in assay [2], 0.15 µM; in assay [5] it was 0.085 µM. Also, the IC50 ratio in assay [3] and in assay [4] was 0.9 throughout.

For the compound `CN(C)CCNC(=O)c1cccc2cc3c(nc12)-c1ccccc1C3=O`, the IC50 in assay [1] amounted to 0.18 µM; in assay [2], 0.091 µM; in assay [5], 0.13 µM. Further, the values for the IC50 ratio in assay [3] and in assay [4] were 1.2 and 0.9, respectively.

With `CN(C)CCNC(=O)c1cc(Cl)cc2nc3c(nc12)oc1ccccc13`, the 50% inhibitory concentration (IC50) in assay [1] is 1.5 µM; in assay [2], 1.4 µM; in assay [5], 6.8 µM. In addition, the IC50 ratio in assay [3] was 1.2; in assay [4], more than 1.3.

Consider `CN(C)CCNC(=O)c1cccc2cc3[nH]c4ccccc4c3nc12`, for which the IC50 in assay [1] was determined as 0.45 µM; in assay [2], 0.29 µM; in assay [5] it was 0.37 µM. Further, the figures for the IC50 ratio in assay [3] and in assay [4] were 1 and 1.1, respectively.

For the compound `CN(C)CCNC(=O)c1cccc2nc3c(nc12)oc1ccccc13`, the IC50 in assay [1] came out at 2.6 µM; in assay [2], 1.7 µM; in assay [5] it was 2.2 µM. For the same compound, the IC50 ratio in assay [3] and in assay [4] was 1 throughout.

With `CN(C)CCNC(=O)c1cccc2cc3c(nc12)-c1ccccc1C3`, the concentration for half-maximal inhibition (IC50) in assay [1] amounted to 0.32 µM; in assay [2], 0.19 µM; in assay [5], 0.088 µM. The IC50 ratio turned out to be 1.8 in assay [3] and 1.9 in assay [4].

`CN(C)CCNC(=O)c1cccc2nc3sc4ccccc4c3nc12`: the figures for the IC50 in assay [1], in assay [2] and in assay [5] were 0.15 µM, 0.11 µM and 0.1 µM, respectively. Also, the IC50 ratio in assay [3] was found to be 1.9; in assay [4], 2.7.

In the case of `COc1cc(NS(C)(=O)=O)ccc1Nc1c2ccccc2nc2ccccc12` [AMSACRINE], the IC50 in assay [1] came out at 0.037 µM; in assay [2], 0.012 µM; in assay [5] it was 0.02 µM. Moreover, the results for the IC50 ratio in assay [3] and in assay [4] were 85 and 74, respectively.

As to `CN(C)CCNC(=O)c1cccc2[nH]c3c4ccccc4nc-3nc12`, the half-maximal inhibitory concentration (IC50) was determined as 1.4 µM in assay [1], 0.99 µM in assay [2] and 0.67 µM in assay [5]. In addition, the IC50 ratio in assay [3] came out at 0.9; in assay [4] it was 1.

As for `COc1cc([C@@H]2c3cc4c(cc3[C@@H](O[C@@H]3O[C@@H]5CO[C@@H](C)O[C@H]5[C@H](O)[C@H]3O)[C@H]3COC(=O)[C@H]23)OCO4)cc(OC)c1O` [ETOPOSIDE], the values for the IC50 in assay [1], in assay [2] and in assay [5] were 0.16 µM, 0.18 µM and 0.025 µM, respectively. The figures for the IC50 ratio in assay [3] and in assay [4] were 13 and 90, respectively.

`CN(C)CCNC(=O)c1cc(Cl)cc2[nH]c3c4ccccc4nc-3nc12`: the values for the IC50 in assay [1], in assay [2] and in assay [5] were 0.3 µM, 0.36 µM and 15 µM, respectively. The results for the IC50 ratio in assay [3] and in assay [4] were 1.2 and 1.3, respectively.

In the case of `COc1cccc2c1C(=O)c1c(O)c3c(c(O)c1C2=O)C[C@@](O)(C(=O)CO)C[C@@H]3O[C@H]1C[C@H](N)[C@H](O)[C@H](C)O1` [DOXORUBICIN], the IC50 in assay [1] was 0.0096 µM; in assay [2], 0.022 µM; in assay [5], 0.015 µM. Also, the figures for the IC50 ratio in assay [3] and in assay [4] were 4.4 and 90, respectively.

Regarding `CN(C)CCNC(=O)c1cccc2nc3c(nc12)-c1ccccc1C3`, the IC50 in assay [1] is 0.55 µM; in assay [2] it was 0.39 µM; in assay [5] it was 0.36 µM. Further, the IC50 ratio in assay [3] and in assay [4] was 1 in each case.

Turning to `CN(C)CCNC(=O)c1cccc2c(C(=O)NCCN(C)C)c3sc4ccccc4c3nc12`, the IC50 in assay [1] worked out at 0.034 µM; in assay [2], 0.03 µM; in assay [5] it was 0.025 µM. Also, the values for the IC50 ratio in assay [3] and in assay [4] were 0.5 and 0.9, respectively.

With `CN(C)CCNC(=O)c1cc(Cl)cc2nc3oc4ccccc4c3nc12`, the IC50 in assay [1] was more than 2 µM; in assay [2] it was more than 2 µM; in assay [5], 5.8 µM.

As for `CN(C)CCNC(=O)c1cccc2cc3oc4ccccc4c3nc12`, the figures for the IC50 in assay [1], in assay [2] and in assay [5] were 0.43 µM, 0.21 µM and 0.17 µM, respectively. Also, the IC50 ratio in assay [3] and in assay [4] was 1.2 throughout.

`CN(C)CCNC(=O)c1cccc2cc3ccccc3nc12`: the half-inhibitory concentration (IC50) in assay [1] was 0.58 µM; in assay [5] it was 0.098 µM.

`CN(C)CCNC(=O)c1cc(Cl)cc2[nH]c3nc4ccccc4c-3nc12`: the IC50 in assay [1] came to 0.98 µM; in assay [2], 0.7 µM; in assay [5], 1.6 µM. Also, the IC50 ratio in assay [3] stood at 0.8; in assay [4], 0.9.

As to `CN(C)CCNC(=O)c1cccc2cc3c(nc12)-c1ccccc1S3(=O)=O`, the IC50 is 0.86 µM in assay [1], 0.43 µM in assay [2] and 1.8 µM in assay [5]. In addition, the IC50 ratio in assay [3] turned out to be 3.2; in assay [4] it was 4.2.

The term IC50 denotes the concentration that inhibits the measured activity by half. A high value points to a need for much substance.
